Assay results gathered from unrelated publications.
Lines come from different studies, so protocols differ.
Target: Receptor-interacting serine/threonine-protein kinase 2 (RIPK2, Homo sapiens, UniProt O43353)

O=C(NCCCN1CCOCC1)c1ccc(Nc2nccc(-c3cc4ccccc4s3)n2)cc1 — remaining binding (binding; competition with immobilised ligand; 1 µM): 80%
CO[C@H]1CC[C@H](CNc2ccc(S(=O)(=O)NC(=O)c3ccc(N4CCN(CC5=C(c6ccc(Cl)cc6)CC(C)(C)CC5)CC4)cc3Oc3cnc4[nH]ccc4c3)cc2[N+](=O)[O-])CC1 — remaining binding (cell-free assay; competition with immobilised ligand; 1 µM): 85%
O=C(NCC1CCOCC1)c1n[nH]cc1NC(=O)c1c(F)cccc1F — remaining binding (binding; competition with immobilised ligand; 1 µM): 100%
Cc1cnn2ncc(-c3ccnc(N(C)C)n3)c2c1 — remaining binding (binding; 1 µM): 100%
O=C(c1ccc(Nc2ncc(Cl)c(-c3ccc(Cl)s3)n2)cc1)N1CCC(N2CCCC2)CC1 — remaining binding (binding; competition with immobilised ligand; 1 µM): 89%
c1cncc(-c2cccc(Nc3nccc(NC4CCCCC4)n3)c2)c1 — remaining binding (binding; competition with immobilised ligand; 10 µM): 39%
CN([C@@H]1CCc2c(CC(=O)O)c3ccccc3n2C1)S(=O)(=O)c1ccc(F)cc1 — remaining binding (cell-free assay; competition with immobilised ligand; 1 µM): 92%
C[C@@H]1CCN(c2nccc(-c3cnn4ncccc34)n2)C1 — remaining binding (binding; 1 µM): 91%
Nc1cnc(N2CCc3cc(S(=O)(=O)Nc4c(F)cc(Cl)cc4F)cc(N4CCCC4=O)c32)nc1 — remaining binding (cell-free assay; competition with immobilised ligand; 1 µM): 53%
C[C@@H](c1ccc(-n2cnc3c(N)ncnc32)cc1)N1CCc2nn(C)c(Cc3ccccc3)c2C1=O — remaining binding (binding; competition with immobilised ligand; 0.1 µM): 100%
c1cnn2ncc(-c3ccnc(N4CCC45COC5)n3)c2c1 — remaining binding (binding; 1 µM): 78%
O=C1NC(c2ccccn2)Sc2ccccc21 (stereo not shown) — remaining binding (cell-free assay; competition with immobilised ligand; 1 µM): 100%
Cc1cnc(Nc2ccc(C(=O)N3CCC(N4CCCC4)CC3)cc2)nc1-c1cc2ccccc2s1 — remaining binding (binding; competition with immobilised ligand; 1 µM): 81%
O=C(NCc1ncc(C(F)(F)F)cc1Cl)c1ccc2c(c1)C1(CCS(=O)(=O)CC1)[C@H](C1CC1)N2S(=O)(=O)c1ccc(F)cc1 — remaining binding (cell-free assay; competition with immobilised ligand; 1 µM): 100%
COc1cnc(Nc2cccc(S(N)(=O)=O)c2)nc1N1CCN(c2ccccc2)CC1 — remaining binding (binding; competition with immobilised ligand; 1 µM): 100%
FC(F)(F)Oc1cccc(-c2cnc3ccc(-c4ccncc4)nn23)c1 — remaining binding (binding; competition with immobilised ligand; 5 µM): 42%
COc1ccnn2ncc(-c3ccnc(N(C)C)n3)c12 — remaining binding (binding; 1 µM): 100%
C[C@@H]1CN(c2cc(-c3nn(C)c4ccc(OC5(C)CC5)cc34)ncn2)C[C@H](C)O1 — remaining binding (cell-free assay; competition with immobilised ligand; 1 µM): 100%
CN(C)c1ncc(F)c(-c2cnn3ncccc23)n1 — remaining binding (binding; 1 µM): 100%
Cc1c[nH]c2nccc(Oc3c(F)cc(Nc4cc(Cl)nc(N)n4)cc3F)c12 — remaining binding (cell-free assay; competition with immobilised ligand; 0.1 µM): 92%
N[C@@H]1CCN(c2nccc(-c3cnn4ncccc34)n2)C1 — remaining binding (binding; 1 µM): 95%
COc1cnc(Nc2cccc(S(N)(=O)=O)c2)nc1N1CCN(c2ccccc2)C(=O)C1 — remaining binding (binding; competition with immobilised ligand; 1 µM): 100%
